Results from ChEMBL document CHEMBL2029228, “Antimalarial activity of 9a-N substituted 15-membered azalides with improved in vitro and in vivo activity over azithromycin” (J Med Chem, 2012).
Activity calls are given as the source filed them. The calls are words filed in the database; no cut-off is given here.

Experiments:
[1] = test system: Plasmodium berghei; assay: Antimalarial activity against Plasmodium berghei KBG173 infected in mouse assessed as decrease in parasitemia at 5 mg/kg, ip BID administered on day 3, 4 and 5 post infection measured on day 31 relative to control; type: functional, organism-based; parameters: dose 5 mg/kg
In short: (§1)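 Male mice (24–30 g) inoculated intraperitoneally with 5 × 10⁶ P. berghei KBG-173-infected erythrocytes; parasitemia about 1.0–3.7% by day 3. Dosing twice daily on days 3–5 postinfection. Blood smears negative on day 31 counted as cured, scored as cured/total mice (5 per dose). Mice losing ≥20% body weight sacrificed.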

[2] = test system: Plasmodium berghei; assay: Antimalarial activity against Plasmodium berghei KBG173 infected in mouse assessed as decrease in parasitemia at 1.25 mg/kg, ip BID administered on day 3, 4 and 5 post infection measured on day 31 relative to control; type: functional, organism-based; parameters: dose 1.25 mg/kg; in short: as §1
[3] = test system: Plasmodium berghei; assay: Antimalarial activity against Plasmodium berghei KBG173 infected in mouse assessed as decrease in parasitemia at 2.5 mg/kg, ip BID administered on day 3, 4 and 5 post infection measured on day 31 relative to control; type: functional, organism-based; parameters: dose 2.5 mg/kg; in short: as §1
[4] = test system: Plasmodium berghei; assay: Antimalarial activity against Plasmodium berghei KBG173 infected in mouse assessed as decrease in parasitemia at 1.25 mg/kg, iv BID administered on day 3, 4 and 5 post infection measured on day 31 relative to control; type: functional, organism-based; parameters: dose 1.25 mg/kg; in short: as §1
[5] = test system: Plasmodium berghei; assay: Antimalarial activity against Plasmodium berghei KBG173 infected in mouse assessed as decrease in parasitemia at 2.5 mg/kg, iv BID administered on day 3, 4 and 5 post infection measured on day 31 relative to control; type: functional, organism-based; parameters: dose 2.5 mg/kg; in short: as §1
[6] = test system: Plasmodium berghei; assay: Antimalarial activity against Plasmodium berghei KBG173 infected in mouse assessed as decrease in parasitemia at 5 mg/kg, iv BID administered on day 3, 4 and 5 post infection measured on day 31 relative to control; type: functional, organism-based; parameters: dose 5 mg/kg; in short: as §1
[7] = Oral bioavailability in CD1 mouse at 25 mg/kg; type: ADME, organism-based; conditions: in vivo
In short: (§2)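 Male CD-1 mice (N = 3 per route) dosed IV at 5 mg/kg or orally at 25 mg/kg while fasted, mostly in saline (2.5 mg/mL). Tail-vein blood taken up to 24 h, cardiac puncture at 30 h. Samples hemolyzed, protein-precipitated with acetonitrile plus internal standard, analysed by positive ESI LC-MS/MS.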

[8] = test system: Plasmodium berghei; assay: Antimalarial activity against Plasmodium berghei KBG173 infected in mouse assessed as increase in mouse survival time at 5 mg/kg, iv BID administered on day 3, 4 and 5 post infection relative to azithromycin; type: functional
In short: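 Male mice (24−30 g) inoculated intraperitoneally with 5 × 10⁶ P. berghei KBG-173-infected erythrocytes; parasitemia 1.0–3.7% by day 3. IV dosing twice daily on days 3, 4 and 5 post-infection. Read-out is the survival time of the last animal alive. Mice blood-smear negative on day 31 counted as cured; mice losing ≥20% body weight sacrificed.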

[9] = Fraction unbound in CD1 mouse plasma at 5 mg/kg, iv; type: ADME, organism-based; parameters: dose 5 mg/kg, route intravenous
In short: (§3)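 Fraction unbound measured in mouse plasma by ultrafiltration at 1 μg/mL. Unbound clearance = blood clearance/fu, assuming blood/plasma ratio of 1. Blood clearance comes from male CD-1 mice dosed IV at 5 mg/kg, with tail-vein sampling up to 24 h and LC-MS/MS analysis.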

[10] = Half life in CD1 mouse at 5 mg/kg, iv; type: ADME, organism-based; parameters: dose 5 mg/kg, route intravenous; conditions: CD1, mouse, in vivo; in short: as §2
[11] = test system: HepG2; assay: Cytotoxicity against human HepG2 cells after 24 hrs by MTS assay; type: cell-based; conditions: HepG2, 24 h
In short: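 HepG2 cells kept in RPMI 1640 with 10% FBS plus antibiotics at 37 °C, 5% CO₂. 50 000 cells per well exposed to 10 two-fold serial dilutions for 24 h. MTS reagent then added for 2 h more, absorbance read at 490 nm, IC50 derived.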

[12] = test system: Liver microsomes; assay: Intrinsic clearance in rat liver microsomes assessed per gram of liver at 1 uM after 60 mins at pH 7.4 by LC-MS/MS analysis; type: ADME, Microsome; conditions: pH 7.4, 1 h
In short: (§4)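 Liver microsomes (0.5 mg protein/mL) in 50 mM potassium phosphate pH 7.4 with 1.0 μM compound at 37 °C for 60 min. Reaction started with NADP/glucose-6-phosphate/MgCl₂/G6PDH cofactor mix; solvent 1% final. LC-MS/MS read-out. CLi from first-order elimination constant by nonlinear regression, corrected for incubation volume, assuming 52.5 mg microsomal protein/g liver.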

[13] = test system: Plasmodium falciparum; assay: Antimalarial activity against mefloquine-resistant Plasmodium falciparum TM91C235 assessed as [3H]hypoxanthine incorporation after 48 hrs; type: functional, organism-based
In short: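 Tritiated hypoxanthine incorporation assay (Desjardins method, Milhous modification) with 48 h drug exposure. Uses P. falciparum clone TM91C235 (Southeast Asian, mefloquine-resistant). Compounds 2-fold diluted over 11 concentrations. IC50 derived by nonlinear logistic dose-response fitting, averaged where multiple runs were done.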

[14] = test system: Plasma; assay: Plasma protein binding in mouse at 1 ug/ml after 30 mins; type: ADME, cell-free; conditions: 0.5 h
In short: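 Ultrafiltration on mouse plasma preincubated 15 min at 37 °C, compound spiked to 1 μg/mL final. Aliquots taken at 0 and 15 min, remainder spun through a 10 kDa filter for 30 min at 37 °C, 2850 g. Filtrate deproteinized and analysed by LC-MS/MS.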

[15] = test system: Mus musculus; assay: Unbound clearance in CD1 mouse at 5 mg/kg, iv; type: ADME, organism-based; parameters: dose 5 mg/kg, route intravenous; conditions: in vivo; in short: as §3
[16] = Clearance at steady state in CD1 mouse at 5 mg/kg, iv; type: ADME, organism-based; parameters: dose 5 mg/kg, route intravenous; conditions: in vivo, read-out: CLss; in short: as §2
[17] = Volume of distribution at steady state in CD1 mouse at 5 mg/kg, iv; type: ADME, organism-based; parameters: dose 5 mg/kg, route intravenous; conditions: in vivo, read-out: Vdss; in short: as §2
[18] = test system: Liver; assay: Intrinsic clearance in mouse liver microsomes assessed per gram of liver at 1 uM after 60 mins at pH 7.4 by LC-MS/MS analysis; type: ADME, Microsome; conditions: pH 7.4, 1 h; in short: as §4
[19] = test system: Liver microsomes; assay: Intrinsic clearance in human liver microsomes assessed per gram of liver at 1 uM after 60 mins at pH 7.4 by LC-MS/MS analysis; type: ADME, Microsome; conditions: pH 7.4, 1 h; in short: as §4

| SMILES | Activity [1] | Activity [2] | Activity [3] | Activity [4] | Activity [5] | Activity [6] | bioavailability [7] [%] | Survival [8] [days] | fraction unbound [9] | half-life [10] [min] | IC50 [11] [µM] | CLint [12] [mL/min/g] | IC50 [13] [nM] | PPB [14] [%] | CL free [15] [mL/min/kg] | clearance [16] [mL/min/kg] | Vd [17] [L/kg] | CLint [18] [mL/min/g] | CLint [19] [mL/min/g] |
| --- | --- | --- | --- | --- | --- | --- | --- | --- | --- | --- | --- | --- | --- | --- | --- | --- | --- | --- | --- |
| CCN(CC)CCCC(C)Nc1ccnc2cc(Cl)ccc12 (stereo not given) | inactive | inactive | inactive | inactive | inactive | inactive |  |  |  |  |  |  |  |  |  |  |  |  |  |
| CC[C@H]1OC(=O)[C@H](C)[C@@H](O[C@H]2C[C@@](C)(OC)[C@@H](O)[C@H](C)O2)[C@H](C)[C@@H](O[C@@H]2O[C@H](C)C[C@H](N(C)C)[C@H]2O)[C@](C)(O)C[C@@H](C)CN(CCCNc2ccnc3cc(Cl)ccc23)[C@H](C)[C@@H](O)[C@]1(C)O |  |  |  |  |  |  | 20.4 | 9 | 0.42 | 1070 | 30 | < 0.6 | 22 | 43 | 9.5 | 4 | 2.9 | < 0.6 | < 0.6 |
| CC[C@H]1OC(=O)[C@H](C)[C@@H](O[C@H]2C[C@@](C)(OC)[C@@H](O)[C@H](C)O2)[C@H](C)[C@@H](O[C@@H]2O[C@H](C)C[C@H](N(C)C)[C@H]2O)[C@](C)(O)C[C@@H](C)CN(CCCNc2ccnc3ccccc23)[C@H](C)[C@@H](O)[C@]1(C)O |  |  |  |  |  |  | 1.7 | 3 | 0.39 | 864 | > 50 | < 0.6 | 25 | 43 | 20 | 7.7 | 4.9 | < 0.6 | < 0.6 |
| CC[C@H]1OC(=O)[C@H](C)[C@@H](O[C@H]2C[C@@](C)(OC)[C@@H](O)[C@H](C)O2)[C@H](C)[C@@H](O[C@@H]2O[C@H](C)C[C@H](N(C)C)[C@H]2O)[C@](C)(O)C[C@@H](C)CN(CCCNC(=O)CCc2ccccc2)[C@H](C)[C@@H](O)[C@]1(C)O |  |  |  |  |  |  | 12.7 | -12 | 0.43 | 414 | > 50 | < 0.6 | 70 | 43 | 54 | 23.3 | 5 | < 0.6 | < 0.6 |
